According to ChEMBL document CHEMBL2390837, “Synthesis, cytotoxic activity and DNA-interaction studies of novel anthraquinone-thiosemicarbazones with tautomerizable methylene group” (Eur J Med Chem, 2013):
Active and inactive are the calls of the source. No cut-off for these calls is given here.

How the values were obtained:
HeLa [1] = experiment: Cell cycle arrest in human HeLa cells assessed as accumulation at G1 phase at 2 times IC50 after 24 hrs by propidium iodide staining-based FACS flow cytometric analysis (reference value: 51.97%); assay type: functional
MDA-MB-361 = experiment: Cytotoxicity against human MDA-MB-361 cells after 72 hrs by MTT assay; assay type: functional, cell-based; details: MDA-MB-361, 72 h
In short: (§1)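 Cells seeded in 96-well plates: HeLa 2000, MDA-MB-361 7000, MDA-MB-453 3000, K562, A549 and MRC-5 5000 per well. Compounds added at 5–100 μM (final), DMSO ≤0.5%, in RPMI-1640 with 10% FBS. Added after 24 h, except K562 at 2 h after seeding. Exposure 72 h, then MTT 4 h at 37 °C, SDS solubilization, A570 read. IC50 is the mean ± SD of three independent experiments.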

K562 = experiment: Cytotoxicity against human K562 cells after 72 hrs by MTT assay; assay type: functional, cell-based; details: K562, 72 h; in short: as §1
HeLa [2] = experiment: Cell cycle arrest in human HeLa cells assessed as accumulation at G1 phase at IC50 after 24 hrs by propidium iodide staining-based FACS flow cytometric analysis (reference value: 51.97%); assay type: functional
MDA-MB-453 = experiment: Cytotoxicity against human MDA-MB-453 cells after 72 hrs by MTT assay; assay type: functional, cell-based; details: MDA-MB-453, 72 h; in short: as §1
HeLa [3] = experiment: Cell cycle arrest in human HeLa cells assessed as accumulation at G2/M phase at IC50 after 24 hrs by propidium iodide staining-based FACS flow cytometric analysis (reference value: 21.66%); assay type: functional
HeLa [4] = experiment: Induction of apoptosis in human HeLa cells at IC90 after 24 hrs by propidium iodide staining-based FACS flow cytometric analysis in presence of caspase-9 inhibitor Z-LEHD-FMK; assay type: functional, cell-based
HeLa [5] = experiment: Cell cycle arrest in human HeLa cells assessed as accumulation at S phase at 2 times IC50 after 24 hrs by propidium iodide staining-based FACS flow cytometric analysis (reference value: 16.22%); assay type: functional
Escherichia coli = experiment: Induction of Escherichia coli XL1 blue pUC18 DNA cleavage assessed as conversion of supercoiled DNA to relaxed circular DNA at 2 mM after 90 mins by agarose gel electrophoresis
In short: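 Supercoiled pUC18 (262 ng, from E. coli XL1 blue) incubated with 2 mM compound in 20 μL of 40 mM bicarbonate buffer pH 8.4 at 37 °C for 90 min. Reaction stopped with loading buffer. Analyzed on 1% agarose in TAE pH 8.24 at 80 V and stained with ethidium bromide (0.5 µg/mL).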

HeLa [6] = experiment: Induction of apoptosis in human HeLa cells at IC90 after 24 hrs by propidium iodide staining-based FACS flow cytometric analysis in presence of caspase-3 inhibitor Z-DEVD-FMK; assay type: functional, cell-based
HeLa [7] = experiment: Cell cycle arrest in human HeLa cells assessed as accumulation at subG1 phase at IC50 after 24 hrs by propidium iodide staining-based FACS flow cytometric analysis (reference value: 9.10%); assay type: functional
HeLa [8] = experiment: Cytotoxicity against human HeLa cells after 72 hrs by MTT assay; assay type: functional, cell-based; in short: as §1
A549 = experiment: Cytotoxicity against human A549 cells after 72 hrs by MTT assay; assay type: functional, cell-based; details: A549, 72 h; in short: as §1
MRC5 = experiment: Cytotoxicity against human MRC5 cells after 72 hrs by MTT assay; assay type: cell-based; details: MRC5, 72 h; in short: as §1
DNA [9] = experiment: Binding affinity to calf thymus DNA at 20 to 80 uM after 1.5 hrs by UV-vis spectrophotometric analysis; assay type: nucleic-acid assay; details: Bos taurus
In short: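 UV–Vis spectra (200–800 nm, 1 cm cells) of compound at 20, 40, 60 or 80 μM, with or without 0.12 mM CT-DNA. CT-DNA was dissolved in 10 mM Tris-HCl pH 7.9. Mixtures were in 40 mM bicarbonate buffer pH 8.4, incubated 1.5 h at 37 °C with occasional vortexing.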

HeLa [10] = experiment: Cell cycle arrest in human HeLa cells assessed as accumulation at S phase at IC50 after 24 hrs by propidium iodide staining-based FACS flow cytometric analysis (reference value: 16.22%); assay type: functional
HeLa [11] = experiment: Induction of apoptosis in human HeLa cells at IC90 after 24 hrs by propidium iodide staining-based FACS flow cytometric analysis in presence of caspase-8 inhibitor Z-IETD-FMK; assay type: functional, cell-based
HeLa [12] = experiment: Cell cycle arrest in human HeLa cells assessed as accumulation at G2/M phase at 2 times IC50 after 24 hrs by propidium iodide staining-based FACS flow cytometric analysis (reference value: 21.66%); assay type: functional
HeLa [13] = experiment: Cell cycle arrest in human HeLa cells assessed as accumulation at subG1 phase at 2 times IC50 after 24 hrs by propidium iodide staining-based FACS flow cytometric analysis (reference value: 9.10%); assay type: functional
[14] = tested on: Radical scavenging activity; experiment: Antioxidant activity assessed as DPPH radical scavenging activity after 30 mins by spectrophotometric analysis; assay type: functional
In short: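 Test solutions at 8–1000 μM in methanol mixed 1:1 by volume with 200 μM DPPH in methanol, kept 30 min in the dark at room temperature. Absorbance read at 517 nm against blanks without DPPH. Percent scavenging = (A_DPPH − A_sample)/A_DPPH × 100. IC50 (concentration halving DPPH absorbance) read from a plot of % versus concentration. Ascorbic acid and BHT used as standards.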

DNA [15] = experiment: Binding affinity to calf thymus DNA after 1.5 hrs by spectroscopic titration; assay type: nucleic-acid assay; details: Bos taurus
In short: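 Absorbance titration in 40 mM bicarbonate buffer pH 8.4. Compound held fixed at 40 μM, CT-DNA varied at (0.2–1.6) × 10⁻⁴ M. Mixtures incubated 1.5 h at 37 °C, then UV–Vis spectra recorded from 200 to 800 nm. K_B taken from a plot of [DNA]/(εA − εF) versus [DNA].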

HeLa [16] = experiment: Cell cycle arrest in human HeLa cells assessed as accumulation at subG1 phase after 24 hrs by propidium iodide staining-based FACS flow cytometric analysis; assay type: functional

Structure (SMILES) | Activity (HeLa [1]) | IC50 (MDA-MB-361) [µM] | IC50 (K562) [µM] | Activity (HeLa [2]) | IC50 (MDA-MB-453) [µM] | Activity (HeLa [3]) | Activity (HeLa [4]) | Activity (HeLa [5]) | Activity (Escherichia coli) | Activity (HeLa [6]) | Activity (HeLa [7]) | IC50 (HeLa [8]) [µM] | IC50 (A549) [µM] | IC50 (MRC5) [µM] | Activity (DNA [9]) | Activity (HeLa [10]) | Activity (HeLa [11]) | Activity (HeLa [12]) | Activity (HeLa [13]) | IC50 [14] [µM] | other results
CCOC(=O)/C(CC(=O)c1cccc2c1C(=O)c1ccccc1C2=O)=N\NC(=S)NCc1cccnc1 | Active | 50.5 | 2.17 | Active | 17.7 | Active | Active | Active | inactive | Active | Active | 18.1 | 23.4 | 13.6 | Active | Active | Active | Active | Active | 46.9 | –
Cc1cc(C(C)(C)C)c(O)c(C(C)(C)C)c1 [BUTYLATED HYDROXYTOLUENE] | – | – | – | – | – | – | – | – | – | – | – | – | – | – | – | – | – | – | – | 33.9 | –
CCOC(=O)/C(=C/C(=O)c1cccc2c1C(=O)c1ccccc1C2=O)Nc1ccccc1 | – | 100 | 100 | – | 100 | – | – | – | – | – | – | 100 | 100 | 100 | – | – | – | – | – | – | –
CCOC(=O)/C(CC(=O)c1cccc2c1C(=O)c1ccccc1C2=O)=N/NC(N)=S | Active | 30.7 | 7.99 | Active | 13.6 | Active | Active | Active | inactive | Active | Active | 14.4 | 29 | 36.2 | Active | Active | Active | Active | Active | 20.5 | Kb (DNA [15]): 0.55 ×10⁹ /M
CCOC(=O)/C(CC(=O)c1cccc2c1C(=O)c1ccccc1C2=O)=N\NC(=S)NCc1cccs1 | 40.07% | 25.4 | 2.8 | 32.36% | 13.5 | 15.34% | Active | 13.79% | inactive | Active | 28.61% | 8.25 | 12.9 | 24.4 | Active | 20.62% | Active | 3.79% | 36.27% | 66.5 | Activity (HeLa [16]): Dose-dependent effect
CCCCNC(=S)N/N=C(/CC(=O)c1cccc2c1C(=O)c1ccccc1C2=O)C(=O)OCC | Active | 30.8 | 3.8 | Active | 11.5 | Active | Active | Active | inactive | Active | Active | 10.9 | 19.6 | 21.1 | Active | Active | Active | Active | Active | 25.8 | –
CC[n+]1c(-c2ccccc2)c2cc(N)ccc2c2ccc(N)cc21 | – | – | – | – | – | – | – | – | – | – | – | – | – | – | – | – | – | – | – | – | Kb (DNA [15]): 7 ×10⁷ /M
CCOC(=O)/C(CC(=O)c1cccc2c1C(=O)c1ccccc1C2=O)=N\Nc1ccccc1 | – | 40 | 40 | – | 40 | – | – | – | – | – | – | 40 | 40 | 40 | – | – | – | – | – | – | –
CCOC(=O)/C(CC(=O)c1cccc2c1C(=O)c1ccccc1C2=O)=N\NC(=S)Nc1ccccc1 | 44.72% | 6.61 | 3.59 | 44.66% | 6.91 | 24.11% | Active | 19.4% | inactive | Active | 11.21% | 8.19 | 9.89 | 11.8 | Active | 17.82% | Active | 7.61% | 23.74% | 26.2 | Activity (HeLa [16]): Dose-dependent effect; Kb (DNA [15]): 9.3 ×10⁹ /M
CCOC(=O)/C(CC(=O)c1cccc2c1C(=O)c1ccccc1C2=O)=N\NC(=S)NC1CCCCC1 | Active | 32.6 | 2.35 | Active | 4.64 | Active | Active | Active | inactive | Active | Active | 9.15 | 13.9 | 13.6 | Active | Active | Active | Active | Active | 16.4 | –
CCOC(=O)/C(CC(=O)c1cccc2c1C(=O)c1ccccc1C2=O)=N\NC(=S)NCc1ccco1 | Active | 47.8 | 2.63 | Active | 19.4 | Active | Active | Active | inactive | Active | Active | 19 | 22.6 | 38.6 | Active | Active | Active | Active | Active | 35.8 | –
CCOC(=O)/C(CC(=O)c1cccc2c1C(=O)c1ccccc1C2=O)=N\NC(=S)Nc1ccc(C)cc1 | Active | 32.6 | 3.97 | Active | 11.3 | Active | Active | Active | inactive | Active | Active | 21 | 22.5 | 30.3 | Active | Active | Active | Active | Active | 41 | Kb (DNA [15]): 2.91 ×10⁹ /M
O=C1O[C@H]([C@@H](O)CO)C(O)=C1O [ASCORBIC ACID] | – | – | – | – | – | – | – | – | – | – | – | – | – | – | – | – | – | – | – | 15.9 | –
